The test system of series [1] is B6C3F1 male mice. Nature of the series: Serum ALT in APAP toxicity. It is filed as in vivo, mouse.
For series [2], the system named is HIF-1α. The note with it: B6C3F1 male mice with APAP toxicity; 1 h; ref James et al., 2006; cited from earlier work.
For series [3], the system named is APAP protein adducts in liver. Put plainly: Hepatic APAP protein adducts. It is filed as in vivo, mouse.
Series [4] deals with B6C3F1 male mice. Nature of the series: Liver histology necrosis score. It is filed as in vivo, mouse. Conditions: score 0 absent to 4 severe. An outline of the steps: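 Six-week male B6C3F1 mice, fasted overnight, dosed at 0800 with the analgesic hepatotoxicant IP, then immediately the test compound (MPT inhibitor, 50 or 10 mg/kg IP) or vehicle. Hepatotoxicant was 200 mg/kg IP in the 10 mg/kg arm. Saline controls included; 3–6 mice per group. Killed at 4 h. Liver H&E sections scored blind by three reviewers, 0 (absent) to 4 (severe); mean ± SE.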

[5] abbreviates: APAP 200 mg/kg IP followed by pimonidazole 60 mg/kg IP vs APAP/vehicle, 1 h.

The source of these data is paper PMC3099476 (Toxicology and applied pharmacology, 2011).

As to `CC(=O)Nc1ccc(O)cc1` [APAP, N-acetyl-p-aminophenol], in series [1] (APAP 200 mg/kg IP followed by CYC 10 mg/kg IP or vehicle, 4 h), the ALT vs saline result was “significantly increased”. The “Serum ALT, time course” value in series [1] (APAP 200 mg/kg IP, at 2, 4, 8, 24 and 48 h, vs saline) was “significantly increased above saline”. The “Serum ALT levels” value in series [1] (APAP 15, 30, 100, or 200 mg/kg IP, sacrificed at 1 h, vs saline) was “No significant changes”. Moreover, the “Serum ALT vs saline” value in series [1] (APAP followed by CYC 50 mg/kg IP or vehicle, 4 h) is on record as “significantly increased”. The HIF-1α induction entry in series [2] is “induction of HIF-1α”. Further, the “Hepatic APAP protein adducts vs saline” value in series [3] (APAP followed by CYC 50 mg/kg IP or vehicle, 1, 2, and 4 h) is reported as “increased”. For the same molecule, the “Hepatic protein adducts vs saline” value in series [3] (APAP/veh or APAP/CYC 10 mg/kg, 1 h) is “increased above saline”. Besides, the APAP protein adducts result in series [3] (APAP/veh or APAP/CYC 10 mg/kg, 4 h (data not shown)) is “comparable”. Besides, the “Hepatic APAP protein adduct levels” value in series [3] (separate experiment, APAP/veh or APAP/CYC 10 mg/kg, 1 h) is listed as “elevated”. The “Necrosis Scores at 4 hours, Mean” value in series [4] (Table 1A, CYC 50 mg/kg experiment) amounted to 3; in series [4] (Table 1B, CYC 10 mg/kg experiment), 2.
For the molecule `O=[N+]([O-])c1nccn1CC(O)CN1CCCCC1` (centres unmarked) [pimonidazole], the “Serum ALT” value in series [1] (setting [5]) was “comparable”. For the same molecule, in series [3] (setting [5]), the “Hepatic APAP protein adducts” value is listed as “comparable”. In addition, in series [3] (pimonidazole 60 mg/kg IP after APAP 200 mg/kg IP, 1 h), the “Effect of pimonidazole on APAP metabolism” value is recorded as “no inhibitory affect on APAP metabolism”.
